Reference: ChEMBL document CHEMBL2093137, “WHO-TDR NTD Screening”
≈ marks a conversion by molar mass, not a printed value.

What was measured:
Schistosoma mansoni = assay: WHO-TDR: Schistosomiasis; type: functional; parameters: concentration or dose not given beside the values
How it was run: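 In this whole-organism assay, larval and/or adult worms of Schistosoma mansoni (Puerto Rican strain) were exposed to compounds from a diverse Life Chemicals library of 10,000 members. A reference drug served as positive control. Activity is stated as percent inhibition and IC50.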

Plasmodium falciparum K1 = assay: WHO-TDR: Malaria; type: functional, organism-based, Homo sapiens; conditions: Erythrocyte
How it was run: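 A diverse library of 10,000 compounds from Life Chemicals, filtered for drug-likeness and reactive groups, was screened against the intra-erythrocytic Plasmodium falciparum K1 strain in human red blood cells. Previously published standard procedures were followed, with a reference drug as positive control. Antiplasmodial potency is given as IC50.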

[1] = WHO-TDR: Cytotoxicity; type: toxicity, cell-based; conditions: human, MRC5 cells
Trypanosoma cruzi = assay: WHO-TDR: Chagas disease; type: functional, organism-based, Homo sapiens; conditions: MRC5
How it was run: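 A diverse library of 10,000 compounds from Life Chemicals, filtered for drug-likeness and reactive groups, was screened against intracellular amastigotes of Trypanosoma cruzi Tulahuen CL2 beta-galactosidase strain. The parasites were grown in MRC-5SV2 human lung fibroblast host cells, and a reference drug served as positive control under previously published standard procedures. Antiparasitic potency is given as IC50.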

Leishmania infantum = assay: WHO-TDR: Leishmaniasis; type: functional, organism-based, Mus musculus; conditions: Macrophage
How it was run: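 A diverse library of 10,000 compounds from Life Chemicals, filtered for drug-likeness and reactive groups, was screened against whole organisms. The targets were intracellular amastigotes of Leishmania infantum MHOM/MA(BE)/67 growing in murine peritoneal macrophages. Previously published standard procedures were followed, with a reference drug as positive control. Antiparasitic potency is given as IC50.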

Onchocerca lienalis = assay: WHO-TDR: Onchocerciasis; type: functional; parameters: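 at 12.5 µM on microfilariae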
How it was run: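 Microfilariae of Onchocerca ochengi or Onchocerca lienalis, animal pathogens standing in for the human parasite, were exposed to compounds in a whole-organism screen. The compounds came from a 10,000-compound diverse Life Chemicals library filtered for drug-likeness and reactive groups. Results are expressed as percent inhibition and IC50.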

[2] = system: Trypanosoma brucei brucei; assay: WHO-TDR: Human African Trypanosomiasis (HAT); type: functional, organism-based; conditions: Squib-427
How it was run: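 A diverse library of 10,000 compounds from Life Chemicals, filtered for drug-likeness and reactive groups, was screened against bloodstream forms of Trypanosoma brucei Squib 427 strain in a whole-organism assay. Previously published standard procedures were followed, with reference drugs serving as positive controls. Antiparasitic potency is given as IC50.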

Brugia malayi = assay: WHO-TDR: Lymphatic Filariasis; type: functional; parameters: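 tested at 10 µM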
How it was run: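 In a whole-organism assay, Brugia malayi microfilariae were screened against a diverse Life Chemicals library that had been filtered for drug-likeness and reactive groups. That library comprised 10,000 compounds. Activity is expressed as percent inhibition and as IC50.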

Structure (SMILES)	% Inhibition (Schistosoma mansoni)	IC50 (Plasmodium falciparum K1)	IC50 [1]	IC50 (Trypanosoma cruzi)	IC50 (Leishmania infantum)	% Inhibition (Onchocerca lienalis)	IC50 [2]	% Inhibition (Brugia malayi)
CCS(=O)(=O)c1ccc(CC(=O)Nc2nc3c(s2)CCc2ccccc2-3)cc1	0%	12.4 µg/mL (≈ 30 µM)	0.908 µg/mL (≈ 2.2 µM)	0.436 µg/mL (≈ 1.06 µM)	> 12.4 µg/mL	0%	4.01 µg/mL (≈ 9.71 µM)	0%
O=C(Nc1ccncc1)c1cccn(Cc2ccc(F)cc2)c1=O	0%	> 9.7 µg/mL	2.53 µg/mL (≈ 7.83 µM)	0.45 µg/mL (≈ 1.39 µM)	> 9.7 µg/mL	-1%	> 9.7 µg/mL	0%
Cc1ccc2sc(N(CCN(C)C)C(=O)C3CCN(S(=O)(=O)c4cccs4)CC3)nc2c1C	0%	3.81 µg/mL (≈ 7.51 µM)	1.94 µg/mL (≈ 3.84 µM)	0.772 µg/mL (≈ 1.52 µM)	> 16.3 µg/mL	16.32%	5.21 µg/mL (≈ 10.3 µM)	0%
COc1cccc(-n2ccnc2SCC(=O)Nc2ccccc2C(F)(F)F)c1	0%	> 12.2 µg/mL	> 12.2 µg/mL	> 12.2 µg/mL	> 12.2 µg/mL	0%	0.422 µg/mL (≈ 1.04 µM)	0%
Cc1cccc(Nc2nc(Nc3ccc4c(c3)OCO4)nc(N3CCOCC3)n2)c1	0%	1.06 µg/mL (≈ 2.62 µM)	1.82 µg/mL (≈ 4.49 µM)	2.05 µg/mL (≈ 5.03 µM)	4.3 µg/mL (≈ 10.6 µM)	0%	0.42 µg/mL (≈ 1.03 µM)	0%
CCOc1ccc2nc(N(Cc3cccnc3)C(=O)CSc3ccc(F)cc3)sc2c1	0%	11 µg/mL (≈ 24.2 µM)	> 13.6 µg/mL	0.223 µg/mL (≈ 0.492 µM)	> 13.6 µg/mL	26.7%	> 13.6 µg/mL	0%
Cc1ccc(S(=O)(=O)N2CCCc3cc(NC(=O)Oc4ccccc4)ccc32)cc1	0%	> 12.7 µg/mL	1.76 µg/mL (≈ 4.17 µM)	> 12.7 µg/mL	> 12.7 µg/mL	0%	0.415 µg/mL (≈ 0.982 µM)	0%
O=C(Nc1ccc2c(c1)N(C(=O)C1CC1)CCC2)c1cccc(C(F)(F)F)c1	0%	4.56 µg/mL (≈ 11.7 µM)	> 11.7 µg/mL	0.808 µg/mL (≈ 2.08 µM)	> 11.7 µg/mL	13.3%	3.69 µg/mL (≈ 9.49 µM)	0%
CC(=O)c1cccc(Nc2nc(Nc3ccc(F)c(Cl)c3)nc(N3CCOCC3)n2)c1	25%	3.81 µg/mL (≈ 8.61 µM)	5.32 µg/mL (≈ 12 µM)	0.465 µg/mL (≈ 1.05 µM)	> 13.3 µg/mL	0%	0.643 µg/mL (≈ 1.45 µM)	0%
CSc1ccccc1-c1nnc(NC(=O)c2ccc(Cl)s2)o1	0%	> 10.6 µg/mL	> 10.6 µg/mL	0.416 µg/mL (≈ 1.18 µM)	> 10.6 µg/mL	86.4%	0.856 µg/mL (≈ 2.43 µM)	0%
CCOc1ccc(-c2ccc(OCCNS(=O)(=O)c3cc(C)c(C)cc3C)nn2)cc1	0%	> 13.2 µg/mL	> 13.2 µg/mL	0.752 µg/mL (≈ 1.7 µM)	> 13.2 µg/mL	13.3%	4.24 µg/mL (≈ 9.6 µM)	0%
CN(Cc1ccco1)S(=O)(=O)c1ccc(C(=O)Nc2nnc(-c3ccccc3Cl)o2)cc1	0%	> 14.2 µg/mL	0.807 µg/mL (≈ 1.71 µM)	0.465 µg/mL (≈ 0.983 µM)	> 14.2 µg/mL	0%	2.96 µg/mL (≈ 6.25 µM)	0%
O=C(CSc1ccc(-c2ccc(-n3cccn3)cc2)nn1)Nc1ccc2c(c1)OCO2	0%	> 12.9 µg/mL	> 12.9 µg/mL	> 12.9 µg/mL	0.419 µg/mL (≈ 0.971 µM)	13.3%	> 12.9 µg/mL	0%
CC(C)Sc1ccc(C(=O)Nc2nc(-c3ccccn3)cs2)cc1	0%	0.138 µg/mL (≈ 0.388 µM)	3.11 µg/mL (≈ 8.75 µM)	0.368 µg/mL (≈ 1.04 µM)	> 10.7 µg/mL	86.7%	0.341 µg/mL (≈ 0.959 µM)	0%
O=C(CCSc1ccccc1)N(Cc1ccccn1)c1nc2ccccc2s1	0%	11.3 µg/mL (≈ 28 µM)	> 12.2 µg/mL	0.466 µg/mL (≈ 1.15 µM)	> 12.2 µg/mL	11.35%	> 12.2 µg/mL	0%
